{"data": "Experimental data gathered from unrelated publications", "read-out": "cell growth or viability"}
{"Compound": "Cc1nc(NC(=O)N2CCC[C@H]2C(N)=O)sc1-c1ccnc(C(C)(C)C(F)(F)F)c1", "cell line": "BFTC-909", "assay": "ATP luminescence", "conditions": "5 days", "endpoint": "EC50", "value": "5560 nM"}
{"Compound": "CCCCn1cnc2ccc(-c3ccc(NC(=O)NCCC)nc3)cc2c1=O", "cell line": "HCC827", "assay": "CCK-8", "conditions": "72 h", "endpoint": "IC50", "value": "> 10000 nM"}
{"Compound": "CN(C)CCNC(=O)c1ccc(-c2nc3ccc4[nH]ncc4c3c3c2CCCCC3)c(F)c1", "cell line": "HCC827", "conditions": "72 h", "endpoint": "GI50", "value": "985 nM"}
{"Compound": "CCCn1cnc2ccc(-c3ccc(NC(=O)CC4CCC4)nc3)cc2c1=O", "cell line": "HCC827", "assay": "CCK-8", "conditions": "72 h", "endpoint": "IC50", "value": "1210 nM"}
{"Compound": "C[C@H](Nc1ccc2c(c1)OCCn1cc(N3C(=O)OC[C@H]3C(F)F)nc1-2)C(N)=O", "cell line": "BFTC-909", "assay": "ATP luminescence", "conditions": "5 days", "endpoint": "EC50", "value": "342 nM"}
{"Compound": "CN(C)CCNC(=O)c1ccc(-c2nc3ccc4[nH]ncc4c3c3c2CCCC3)cc1", "cell line": "HCC827", "conditions": "72 h", "endpoint": "GI50", "value": "1040 nM"}
{"Compound": "Cc1nc(Nc2ncc(C(=O)Nc3c(C)cccc3Cl)s2)cc(N2CC[C@H](O)C2)n1", "cell line": "KU812", "assay": "ATP luminescence", "conditions": "10 µM, 72 h", "endpoint": "inhibition", "value": "97%"}
{"Compound": "CN(C)CCNC(=O)c1ccc(-c2nc3ccc4[nH]ncc4c3c3c2CCCCC3)cc1", "cell line": "HCC827", "conditions": "72 h", "endpoint": "GI50", "value": "3040 nM"}
{"Compound": "CCCCn1cnc2ccc(-c3ccc(NC(=O)Nc4ccc(C(F)(F)F)cc4)nc3)cc2c1=O", "cell line": "HCC827", "assay": "CCK-8", "conditions": "72 h", "endpoint": "IC50", "value": "> 10000 nM"}
